Results: ChEMBL document CHEMBL3826928, “Incorporation of Phosphonate into Benzonaphthyridine Toll-like Receptor 7 Agonists for Adsorption to Aluminum Hydroxide” (J Med Chem, 2016)

How the values were obtained:
[1] = Aqueous solubility of compound in pH 6.5 to 7.2 solution incubated for 24 hrs by saturated shake flask method; type: physicochemical; conditions: buffer, pH 6.5, 24 h
[2] = system: Serum; test: Drug level in Balb/c mouse serum at 100 ug, im measured at 24 hrs post dose; type: ADME, organism-based; conditions: in vivo
Procedure, shortened: (§1)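 Female BALB/c mice (6−8 weeks, 3 per group) given 100 μg intramuscularly, with or without alum, 50 μL in each hind leg. Serum from retro-orbital bleeds at time points; protein precipitation, reverse-phase LC and ESI+ MRM mass spectrometry. Injected muscle drug level measured at 24 h.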

[3] = system: Muscle tissue; test: Drug level in Balb/c mouse muscle at 100 ug, im measured at 24 hrs post dose; type: ADME, organism-based; conditions: in vivo; procedure, shortened: as §1
[4] = system: Serum; test: Drug level in Balb/c mouse serum at 100 ug, im measured up to 24 hrs post dose using alum bound compound formulation; type: ADME, organism-based; conditions: in vivo; procedure, shortened: as §1
[5] = system: Muscle tissue; test: Drug level in Balb/c mouse muscle at 100 ug, im measured at 24 hrs post dose using alum bound compound formulation; type: ADME, organism-based; conditions: in vivo; procedure, shortened: as §1

Question: With `Cc1ccc2c(c1)nc(N)c1ncc(CCc3ccc(OCCCP(=O)(O)O)cc3C)cc12` as the compound, how does the solubility [1] read?
Answer: Insoluble

Question: For `Cc1ccc2c(c1)nc(N)c1ncc(CCc3ccc(OCCOCCOCCC(F)(F)P(=O)(O)O)cc3C)cc12`, which Drug uptake [2] is on record?
Answer: Active

Question: And the Drug uptake [3]?
Answer: Not Active

Question: And the Drug uptake [4]?
Answer: Not Active

Question: And the Drug uptake [5]?
Answer: Active
